The full list was thinned out, with hits kept by preference.
Myeloid diff 2: induction of myeloid progenitor differentiation, primary screen, cell-based, flow cytometry, MLPCN library. calls only at 10 µM. hit rate 1% among 360,000. ER-HoxA9 myeloid progenitors, lysozyme-GFP differentiation. AID 624256, 2012;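 active = normalized GFP-positive differentiation at or above the plate's own cutoff, the solvent-only control mean plus 3 SD; inconclusive = no clear call, values can overlap the other calls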;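 also: cells exposed to compound for four days before flow analysis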
ABCB6 inh 2: ABCB6 transporter inhibitors, primary screen, K562-ABCB6 cells, flow cytometry, MLPCN library; ATP-binding cassette sub-family B member 6 (Homo sapiens), Q9NP58; K562-ABCB6 porphyrin accumulation, 1 h; stronger effect = lower value; fluorescence ratio to DMSO, % at 10 µM; hit rate 0.19% among 360,000; AID 602162, 2011;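 active = fluorescence ratio to DMSO below 75%, the collection mean minus 3 SD; inconclusive = too few cells collected in the well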;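 also: signal is porphyrin accumulated inside mitochondria; 100% equals median channel fluorescence of DMSO control wells; lower ratio means ABCB6 inhibition with less porphyrin fluorescence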
Target sequence (Q9NP58 whole entry, looked up): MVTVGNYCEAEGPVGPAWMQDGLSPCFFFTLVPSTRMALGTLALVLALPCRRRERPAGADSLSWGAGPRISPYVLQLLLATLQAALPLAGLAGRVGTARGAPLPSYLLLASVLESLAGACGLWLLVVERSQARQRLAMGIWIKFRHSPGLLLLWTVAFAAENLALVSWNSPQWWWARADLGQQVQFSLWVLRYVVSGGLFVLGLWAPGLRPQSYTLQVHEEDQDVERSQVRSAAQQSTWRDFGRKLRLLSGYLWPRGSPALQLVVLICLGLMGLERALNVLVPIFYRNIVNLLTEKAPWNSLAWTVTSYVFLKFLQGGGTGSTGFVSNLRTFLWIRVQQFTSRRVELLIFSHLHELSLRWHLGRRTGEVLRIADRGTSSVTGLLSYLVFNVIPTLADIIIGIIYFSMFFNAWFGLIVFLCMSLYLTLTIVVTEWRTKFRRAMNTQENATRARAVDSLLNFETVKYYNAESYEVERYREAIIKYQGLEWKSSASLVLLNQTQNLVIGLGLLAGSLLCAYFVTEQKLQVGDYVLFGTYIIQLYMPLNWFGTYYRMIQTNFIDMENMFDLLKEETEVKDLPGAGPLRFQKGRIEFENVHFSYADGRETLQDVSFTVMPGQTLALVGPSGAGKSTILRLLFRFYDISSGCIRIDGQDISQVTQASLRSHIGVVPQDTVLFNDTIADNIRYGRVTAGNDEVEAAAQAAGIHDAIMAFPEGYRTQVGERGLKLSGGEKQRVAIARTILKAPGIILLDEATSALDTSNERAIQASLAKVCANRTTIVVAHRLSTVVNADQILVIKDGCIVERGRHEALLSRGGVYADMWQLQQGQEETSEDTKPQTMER
XiGFP reactiv: activators of inactive X chromosome reactivation, primary screen, imaging, XiGFP fibroblasts, GFP high-content imaging, set 2. hit rate 0.055% among 360,000. activation, % at 7.58 µM. AID 743238, 2013. XiGFP mouse fibroblasts, % GFP-positive cells imaging, 3 d; cells co-treated with 5-aza-dC sensitizer; scaled so ellipticine positive control = 100%;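 active = mean normalized replicate activation at least 10% and every replicate at or above 10%; inconclusive = only one of the two criteria met; inactive = mean below 10% and not all replicates reach 10%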;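 also: 0% = median of on-plate neutral control wells and 100% = ellipticine 6 µM median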
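System: 68-5-11 XiGFP fibroblast line; Timing: 3 days compound exposure; Compound dosing: one concentration, pinned; Benchmarks: positive control ellipticine, 6 µM final; Buffer or medium: DMEM containing 5-aza-dC.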
Myeloid diff CP1: inducers of myeloid progenitor differentiation, confirmation, cell-based, GFP/Mac1 flow cytometry, cherry pick 01; hit rate 2% among 2,300; calls only; shares compounds with Myeloid diff 2; ER-HoxA9 myeloid progenitors, GFP/Mac1 double-positive flow;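 active = share of green or green-and-red cells above 9 and 9% in run 1 or 4 and 3% in run 2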
GFP autofluor: compound fluorescence in myeloid differentiation counter-screen. hit rate 7.4% among 2,300. ER-HoxA9 myeloid progenitors, no estrogen, GFP autofluorescence flow cytometry; vehicle wells 0%, positive control 100%. AID 651707. fluorescence response, % (no concentration beside the values). shares compounds with Myeloid diff 2;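 active = over 5% cells positive for green fluorescent reporter, or over 2% positive for both it and APC stain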;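 also: range taken on the double positive population between DMSO and positive control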
* = called active by the depositor; i = inactive; ? = inconclusive; · = no result shown; + = active, no number.

SMILES	Myeloid diff 2	ABCB6 inh 2	XiGFP reactiv	Myeloid diff CP1	GFP autofluor
Cc1cc(Cl)c(OCCCn2cncn2)c(Br)c1	i	87	·	·	·
O=C(COc1ccccc1Br)NCc1ccco1	i	88	·	·	·
Cc1ccc(S(=O)(=O)Nc2c(O)c3ccccc3oc2=O)cc1	i	109	0	·	·
Cc1ccc(NC(=O)c2ccc([N+](=O)[O-])s2)cc1S(=O)(=O)N1CCOCC1	+	94	0	i	0
CSc1ccccc1C(=O)NC1CCCC1	i	102	·	i	0
COc1ccc(C=NNC(=O)c2ccccc2NS(=O)(=O)c2cccs2)cc1O	i	97	0	·	·
C[C@H](CO)N1C[C@H](C)[C@@H](CN(C)Cc2ccc(C(=O)O)cc2)Oc2ccc(NC(=O)C3CC3)cc2CC1=O	·	·	1	·	·
c1ccc2c(CN3CCOCC3)c3ccccc3c(CN3CCOCC3)c2c1	i	101	·	·	·
Cc1ccc(C(=O)Nc2ccccc2C(=O)NCc2ccco2)cc1	i	?	0	·	·
CCc1nn(CC(=O)NCCCN(Cc2ccccc2)C(C)C)c(=O)c2cc3sccc3n12	+	99	·	i	0
COc1ccccc1CCn1cnc(-c2cccc(F)c2)c1C(C)C	·	·	0	·	·
N#C/C(=C\c1ccc(-c2ccc([N+](=O)[O-])cc2)o1)C(=O)Nc1nc(-c2cccs2)cs1	+	138	0	i	0
O=C(C[C@@H]1CC[C@@H](NC(=O)C2CC2)[C@@H](CO)O1)Nc1nccs1	·	·	0	·	·
CN1c2ccc(Br)cc2[C@@H]2[C@@H](CCN2C(=O)C2CCOCC2)[C@@H]1CO	·	·	0	·	·
Cc1cccc(Cn2ncc(Cl)c(Cl)c2=O)c1	i	99	·	i	0
Cc1ccc(S(=O)(=O)N2CCC(C(=O)Nc3ccc(S(=O)(=O)N4CCOCC4)cc3)CC2)cc1	i	93	0	·	·
CN1/C(=C\C=N\NC(=O)c2cccnc2)C(C)(C)c2ccccc21	i	121	0	·	·
CSc1nc(Oc2ccc3ccccc3c2)c2sccc2n1	+	95	·	i	0
CC1CC(C)CN(CCCNC(=O)C2CCC(=O)N2C2CCCC2)C1 (stereo not given)	i	101	·	i	0
COc1ccc(NC(=S)N2C3CCC2CC(NC(=O)NC24CC5CC(CC(C5)C2)C4)C3)c(OC)c1 (stereo not given)	i	98	·	·	·
COc1ccc(NC(=O)N(C)C[C@H]2Oc3ccc(NC(=O)CCN4CCOCC4)cc3C(=O)N([C@H](C)CO)C[C@@H]2C)cc1	i	90	0	i	3
CCOc1ccc(-n2c(C)c3c(C)nnc(C)c3c2C)cc1	i	102	0	i	42*
Cc1ccc(C(=O)N/C(=C\c2ccc(-c3cccc([N+](=O)[O-])c3)o2)C(=O)NCCCN(C)C)cc1	i	100	0	·	·
COCC(=O)Nc1ccc2c(c1)C(=O)N(C)C[C@H](OC)[C@@H](C)CN(Cc1ccccn1)[C@@H](C)CO2	·	·	0	·	·
O=C(N/N=C1\SCC(=O)N1CCc1ccccc1)c1cccs1	i	102	0	·	·
SMILES	Myeloid diff 2	ABCB6 inh 2	XiGFP reactiv	Myeloid diff CP1	GFP autofluor
COCC(=O)N(C)C[C@H]1Oc2ncc(C#CCC3CCCC3)cc2C(=O)N([C@@H](C)CO)C[C@@H]1C	·	·	0	·	·
Nc1nc2cc3c(cc2cc1C(=O)NCc1cccnc1)OCO3	·	·	0	·	·
COc1cccc(-c2ccc(NC(=O)C3CCCN(Cc4cccc(C)n4)C3)cc2)c1 (stereo not given)	i	94	0	i	0
O=C(OCC(=O)N1CCN(c2ccccc2)CC1)c1ccccn1	i	100	·	·	·
COC(=O)c1ccc(C2c3[nH]c4ccccc4c3C[C@H]3C(=O)N(C)CC(=O)N23)cc1 (stereo not given in full)	i	93	0	·	·
CC(C)(C)c1ccc(C(=O)Nc2nnc(Cc3c[nH]c4ccccc34)s2)cc1	i	97	0	·	·
CCN(CC)CCOC(=O)c1ccc(N/C=C(/C#N)c2nc(-c3ccc4c(c3)OCO4)cs2)cc1	i	161	0	·	·
CCCC#Cc1ccc([C@H]2[C@@H](CO)N3C(=O)CN(C(=O)Nc4ccccc4)C[C@@H]23)cc1	·	·	1	·	·
O=C(Nc1sc2c(c1C(=O)NCC1CCCO1)CCCC2)c1cccs1 (stereo not given)	i	105	·	i	0
C[C@@H](NC(=O)[C@@H]1[C@@H](CO)[C@@H]2Cn3c(ccc(-c4ccncc4)c3=O)[C@H]1N2C)c1ccccc1	·	·	0	·	·
Cc1ccc(Cl)cc1NC(=O)CCN1C(=O)C2C3CCC(C3)C2C1=O (stereo not given)	i	97	0	·	·
c1ccc(COc2ccc(-c3cc4nc(NCCN5CCOCC5)ccn4n3)cc2)cc1	i	94	0	·	·
CCOc1ccc(N=c2scc(-c3ccc(OC)cc3)n2CCO)cc1	i	95	·	i	0
C[C@@H]1CCCCO[C@@H](CN(C)C(=O)Nc2ccccc2)[C@H](C)CN([C@@H](C)CO)C(=O)c2cc(NC(=O)CCC(F)(F)F)ccc2O1	·	·	0	·	·
O=c1c2ccccc2nc2n1-c1ccccc1CCC2	i	98	·	·	·
CC(=O)N1c2ccc(S(=O)(=O)NCc3ccco3)cc2CC1C (stereo not given)	+	102	0	i	2
CCOP(=O)(OCC)C(NC(=O)Nc1ccc(Cl)c(Cl)c1)C(N)=O (stereo not given)	i	93	0	i	0
COCC(=O)N(C)C[C@@H]1Oc2cc(C#C[C@H](C)O)ccc2S(=O)(=O)N([C@@H](C)CO)C[C@H]1C	·	·	-1	·	·
Cc1cccc(S(=O)(=O)N2CC[C@H]3[C@H](CO)Nc4ccc(C#Cc5ccc(F)cc5)cc4[C@H]32)c1	·	·	0	·	·
Cc1ccc(S(=O)(=O)CCSc2n[nH]c(=O)n2-c2ccccc2)cc1	i	97	0	i	0
O=C1CCC(c2ccc3ccccc3c2)O1 (stereo not given)	i	99	0	i	2
CCCCCCCCNC(=S)NCCN1CCCCC1	i	91	0	i	0
COc1ccccc1CN1C(=O)C2CC=CCC2C1=O (stereo not given)	i	106	·	i	1
O=C(/C=C/[C@H]1O[C@@H](n2ccc(=O)[nH]c2=O)[C@H](O)[C@@H]1O)NCc1cccc2ccccc12	+	100	0	i	0
CC(=O)c1c(C)[nH]c(-c2ccccc2)nc1=S	i	102	0	i	1

Screening results deposited in PubChem BioAssay by several laboratories.
